Source: ChEMBL document CHEMBL1158468, “Synthesis, structure-activity relationships, and in vivo evaluation of N3-phenylpyrazinones as novel corticotropin-releasing factor-1 (CRF1) receptor antagonists” (J Med Chem, 2009)
Calls of active or inactive are those of the source. No cut-off for these calls is given here.

Tests used:
[1] = target: T1, Corticotropin-releasing factor receptor 1 (Rattus norvegicus, UniProt P35353); experiment: Displacement of [125I]Tyr-ovine-CRF from CRF1 receptor in rat frontal cortex homogenate by gamma counting; type: tissue-based
T1 sequence (P35353 whole entry): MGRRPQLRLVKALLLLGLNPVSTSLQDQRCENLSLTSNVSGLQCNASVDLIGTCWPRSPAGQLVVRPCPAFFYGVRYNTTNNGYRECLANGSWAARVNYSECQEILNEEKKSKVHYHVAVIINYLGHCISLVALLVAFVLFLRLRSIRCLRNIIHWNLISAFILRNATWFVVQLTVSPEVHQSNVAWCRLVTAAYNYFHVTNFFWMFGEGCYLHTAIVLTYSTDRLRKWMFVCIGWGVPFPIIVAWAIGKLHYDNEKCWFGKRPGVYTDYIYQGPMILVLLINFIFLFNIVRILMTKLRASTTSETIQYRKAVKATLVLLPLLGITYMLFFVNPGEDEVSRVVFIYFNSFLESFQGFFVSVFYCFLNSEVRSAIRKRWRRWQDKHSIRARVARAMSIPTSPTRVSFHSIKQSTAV
In short: (§1)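 Washed homogenates of frozen rat frontal cortex (CRF1, 25 μg/well) or porcine choroid plexus (CRF2, 10 μg/well) in 50 mM Hepes pH 7.0, 10 mM MgCl2, 2 mM EGTA, protease inhibitors, 0.005% Triton X-100. Ligand 150 pM 125I-ovine-CRF (CRF1) or 100 pM 125I-sauvagine (CRF2). Incubation 2 h at 21 °C, then filtration and gamma counting. Nonspecific binding: 1 μM CRF1 reference antagonist or 1 μM α-helical CRF(9-41). IC50 from 5- or 10-point curves by nonlinear regression.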

Rattus norvegicus [2] = experiment: Free plasma concentration in Sprague-Dawley rat at 10 mg/kg, po; type: ADME, organism-based; set-up: dose 10 mg/kg, route oral; details: in vivo
[3] = Oral bioavailability in cynomolgus monkey at 10 mg/kg; type: ADME, organism-based, Macaca fascicularis; details: in vivo
In short: (§2)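 Cynomolgus monkeys, n = 3 per route. Iv dose 2 mg/kg in PEG:ethanol 90:10 (v/v), 1 mL/kg, sampled from jugular vein. Oral dose 10 mg/kg as suspension in 1% Tween in 0.5% methylcellulose, 3 mL/kg, sampled from femoral vein. Sampling to 24 h; plasma measured by LC/MS/MS.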

[4] = Unbound fraction in rat plasma after 3 hrs by equilibrium dialysis method; type: ADME, cell-free
In short: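 Rat plasma spiked with compound, then equilibrium-dialysed against isotonic phosphate buffer for 3 h at 37 °C. Compound in the plasma and buffer samples was quantified by LC/MS/MS after acetonitrile protein precipitation with internal standard. Unbound fraction was taken as the buffer-to-plasma concentration ratio.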

Rattus norvegicus [5] = experiment: Anxiolytic activity in Sprague-Dawley rat assessed as decrease in latency to exit dark chamber at 3 mg/kg, po after 1 hr by defensive withdrawal test; type: functional; set-up: scale not given: the % may be the effect or the level left
In short: (§3)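 Male Sprague-Dawley rats (180–300 g), dosed po 1 h before testing in 0.25% methylcellulose suspension (bead-milled), 2 mL/kg. Blind observer recorded the latency to leave a dark chamber placed in an illuminated open field (all four paws out) over 15 min. ANOVA with Fisher's LSD, p < 0.05.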

[6] = Volume of distribution at steady state in cynomolgus monkey at 2 mg/kg, iv; type: ADME, organism-based, Macaca fascicularis; set-up: dose 2 mg/kg, route intravenous; details: in vivo, read-out: Vdss; in short: as §2
[7] = Cmax in Sprague-Dawley rat at 10 mg/kg, po; type: ADME, organism-based; set-up: dose 10 mg/kg, route oral; details: in vivo
In short: (§4)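 Male Sprague-Dawley rats; iv 2 mg/kg in PEG:ethanol 90:10 (v/v) at 1 mL/kg, or oral 10 mg/kg as 1% Tween 80 in 0.5% methylcellulose suspension at 3 mL/kg; n = 3 per route. Jugular catheter blood taken to 24 h postdose. Plasma was protein-precipitated with acetonitrile and assayed by LC/MS/MS.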

Rattus norvegicus [8] = experiment: Hepatic blood flow in Sprague-Dawley rat at 2 mg/kg, iv; type: ADME, organism-based, Liver; set-up: dose 2 mg/kg, route intravenous; details: in vivo
[9] = Half life in Sprague-Dawley rat at 2 mg/kg, iv; type: ADME, organism-based; set-up: dose 2 mg/kg, route intravenous; details: in vivo; in short: as §4
[10] = target: T2, Corticotropin-releasing factor receptor 1 (Homo sapiens, UniProt P34998); experiment: Antagonist activity at CRF1 receptor in human Y79 cells assessed as inhibition of CRF-stimulated cAMP production by HTRF method
T2 sequence (P34998 whole entry): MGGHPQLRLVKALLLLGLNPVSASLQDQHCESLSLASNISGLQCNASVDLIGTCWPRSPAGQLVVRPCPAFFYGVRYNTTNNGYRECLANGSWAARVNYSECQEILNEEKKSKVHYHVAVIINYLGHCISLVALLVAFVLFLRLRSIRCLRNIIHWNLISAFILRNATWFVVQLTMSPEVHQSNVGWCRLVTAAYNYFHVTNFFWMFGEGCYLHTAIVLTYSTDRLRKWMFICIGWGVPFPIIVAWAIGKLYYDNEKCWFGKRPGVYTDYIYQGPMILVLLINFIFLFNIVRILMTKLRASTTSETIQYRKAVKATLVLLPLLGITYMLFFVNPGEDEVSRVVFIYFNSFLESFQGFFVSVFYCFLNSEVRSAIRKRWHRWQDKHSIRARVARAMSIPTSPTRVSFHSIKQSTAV

[11] = Volume of distribution at steady state in Sprague-Dawley rat at 2 mg/kg, iv; type: ADME, organism-based; set-up: dose 2 mg/kg, route intravenous; details: in vivo, read-out: Vdss; in short: as §4
Rattus norvegicus [12] = experiment: Ex vivo displacement of [125I-Tyro]-sauvagine from CRF1 receptor in Sprague-Dawley rat parietal cortex at 10 mg/kg, po by autoradiography; type: functional
In short: (§5)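 Brains from orally dosed rats taken after the defensive withdrawal test. 20 μm cryostat sections preincubated 1 min, then incubated 20 min at 22–24 °C with 0.15–0.20 nM [125I-Tyro]sauvagine in 50 mM HEPES pH 7.2 buffer. Nonspecific binding from vehicle sections with 1 μM reference CRF1 antagonist. Parietal cortex occupancy read by autoradiography and computed relative to vehicle specific binding.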

Rattus norvegicus [13] = experiment: Plasma concentration in Sprague-Dawley rat at 3 mg/kg, po; type: ADME, organism-based; set-up: dose 3 mg/kg, route oral; details: in vivo
[14] = Clearance in Sprague-Dawley rat at 2 mg/kg, iv; type: ADME, organism-based; set-up: dose 2 mg/kg, route intravenous; details: in vivo; in short: as §4
Rattus norvegicus [15] = experiment: Plasma concentration in Sprague-Dawley rat at 10 mg/kg, po; type: ADME, organism-based; set-up: dose 10 mg/kg, route oral; details: in vivo
[16] = Octanol-water partition coefficient, log D at pH 7.4; type: physicochemical
Rattus norvegicus [17] = experiment: Anxiolytic activity in Sprague-Dawley rat assessed as decrease in latency to exit dark chamber at 10 mg/kg, po after 1 hr by defensive withdrawal test; type: functional; set-up: scale not given: the % may be the effect or the level left; in short: as §3
[18] = Half life in cynomolgus monkey at 2 mg/kg, iv; type: ADME, organism-based, Macaca fascicularis; set-up: dose 2 mg/kg, route intravenous; details: in vivo; in short: as §2
[19] = AUC in Sprague-Dawley rat at 10 mg/kg, po; type: ADME, organism-based; set-up: dose 10 mg/kg, route oral; details: plasma; in short: as §4
Rattus norvegicus [20] = experiment: Ex vivo displacement of [125I-Tyro]-sauvagine from CRF1 receptor in Sprague-Dawley rat parietal cortex at 3 mg/kg, po by autoradiography; type: functional; in short: as §5
Rattus norvegicus [21] = experiment: Plasma concentration in Sprague-Dawley rat at 1 mg/kg, po; type: ADME, organism-based; set-up: dose 1 mg/kg, route oral; details: in vivo
[22] = AUC in cynomolgus monkey at 10 mg/kg, po; type: ADME, organism-based, Macaca fascicularis; set-up: dose 10 mg/kg, route oral; details: plasma; in short: as §2
[23] = Oral bioavailability in Sprague-Dawley rat at 10 mg/kg; type: ADME, organism-based; details: in vivo; in short: as §4
[24] = Cmax in cynomolgus monkey at 10 mg/kg, po; type: ADME, organism-based, Macaca fascicularis; set-up: dose 10 mg/kg, route oral; details: in vivo; in short: as §2
Sus scrofa = species on record: Sus scrofa; experiment: (§6) Displacement of [125I]sauvagine from CRF2 receptor in pig choroid plexus homogenate by gamma counting; type: tissue-based; in short: as §1
[25] = as §6; type: tissue-based, Sus scrofa; in short: as §1
[26] = Clearance in cynomolgus monkey at 2 mg/kg, iv; type: ADME, organism-based, Macaca fascicularis; set-up: dose 2 mg/kg, route intravenous; details: in vivo; in short: as §2
Rattus norvegicus [27] = experiment: Free plasma concentration in Sprague-Dawley rat at 1 mg/kg, po; type: ADME, organism-based; set-up: dose 1 mg/kg, route oral; details: in vivo
Rattus norvegicus [28] = experiment: Anxiolytic activity in Sprague-Dawley rat assessed as decrease in latency to exit dark chamber at 1 mg/kg, po after 1 hr by defensive withdrawal test; type: functional; set-up: scale not given: the % may be the effect or the level left; in short: as §3
Rattus norvegicus [29] = experiment: Free plasma concentration in Sprague-Dawley rat at 3 mg/kg, po; type: ADME, organism-based; set-up: dose 3 mg/kg, route oral; details: in vivo
Rattus norvegicus [30] = experiment: Ex vivo displacement of [125I-Tyro]-sauvagine from CRF1 receptor in Sprague-Dawley rat parietal cortex at 1 mg/kg, po by autoradiography; type: functional; in short: as §5
Rattus norvegicus [31] = experiment: Anxiolytic activity in po dosed Sprague-Dawley rat assessed as minimal effective dose by defensive withdrawal test; type: functional; details: read-out: MED; in short: as §3

COc1ccc(Nc2nc(Cl)cn([C@H](C)C3CC3)c2=O)c(C(F)(F)F)n1
IC50 [1]: 1.8 nM

C=Cc1cn([C@H](C)C2CC2)c(=O)c(Nc2ccc(OC)nc2C(F)(F)F)n1
IC50 [1]: 1200 nM

CC[C@H](COC)n1cc(Cl)nc(Nc2c(C)cc(C)cc2C)c1=O
IC50 [1]: 1.4 nM

COC[C@@H](C1CC1)n1cc(Cl)nc(Nc2cc(C)c(O)cc2C)c1=O
IC50 [1]: 280 nM

CCCC(CCC)n1cc(Cl)nc(Nc2c(C)cc(C)cc2C)c1=O
IC50 [1]: 2.4 nM

CCC(CC)n1cc(Cl)nc(Nc2c(C)cc(C)cc2C)c1=O
IC50 [1]: 2.9 nM

COC[C@H](C)n1cc(Cl)nc(Nc2cc(C)c(OC)cc2C)c1=O
IC50 [1]: 5.8 nM

COc1cc(C)c(Nc2nc(Cl)cn([C@@H](CO)C3CC3)c2=O)cc1C
IC50 [1]: 10 nM

COc1ccc(Nc2nc(C)cn([C@H](C)C3CC3)c2=O)c(C(F)(F)F)n1
IC50 [1]: 3.8 nM

CCc1cn([C@H](C)C2CC2)c(=O)c(Nc2ccc(OC)nc2C(F)(F)F)n1
IC50 [1]: 180 nM

COC[C@@H](C1CC1)n1cc(Cl)nc(Nc2cc(C)c(OCc3ccccc3)cc2C)c1=O
IC50 [1]: 910 nM

COC[C@@H](C1CC1)n1cc(Cl)nc(Nc2cc(C)c(OC)cc2C)c1=O
Cp(f) (Rattus norvegicus [2]): 1.6 nM | bioavailability [3]: 2% | fraction unbound at 3 h [4]: 0.021 | Activity (Rattus norvegicus [5]): 60% | IC50 [1]: 0.26 nM | Vd [6]: 7.7 L/kg | Cmax [7]: 52 nM | QH (Rattus norvegicus [8]): 55 mL/min/kg | half-life [9]: 18 h | IC50 [10]: 1.9 nM | Vd [11]: 97 L/kg | Activity (Rattus norvegicus [12]): 94% | concentration (Rattus norvegicus [13]): 14 nM | clearance [14]: 170 mL/min/kg | concentration (Rattus norvegicus [15]): 76 nM | logD [16]: 4.35 | Activity (Rattus norvegicus [17]): 65% | half-life [18]: 9.3 h | AUC [19]: 0.36 µM·h | Activity (Rattus norvegicus [20]): 72% | concentration (Rattus norvegicus [21]): 4.9 nM | AUC [22]: 0.41 µM·h | bioavailability [23]: 14% | Cmax [24]: 32 nM | Activity (Sus scrofa): inactive | IC50 [25]: > 10000 nM | clearance [26]: 21 mL/min/kg | Cp(f) (Rattus norvegicus [27]): 0.1 nM | Activity (Rattus norvegicus [28]): <5% | Cp(f) (Rattus norvegicus [29]): 0.29 nM | Activity (Rattus norvegicus [30]): 37% | minimal effective dose (Rattus norvegicus [31]): 3 mg/kg

COc1cc(Br)c2c(c1)CCN2c1nc(Cl)cn([C@H](C)C2CC2)c1=O
IC50 [1]: 0.94 nM

CCC(CC)Cn1cc(Cl)nc(Nc2cc(C)c(OC)cc2C)c1=O
IC50 [1]: 76 nM

CCC(CC)n1cc(Cl)nc(Nc2cc(C)c(OC)cc2C)c1=O
IC50 [1]: 0.8 nM

Cc1cc(C)c(Nc2nc(Cl)cn([C@H](C)C3CC3)c2=O)c(C)c1
IC50 [1]: 1.7 nM

COc1ccc(Nc2nc(C#N)cn([C@H](C)C3CC3)c2=O)c(C(F)(F)F)n1
IC50 [1]: 6.7 nM

CC[C@H](C1CC1)n1cc(Cl)nc(Nc2cc(C)c(OC)cc2C)c1=O
IC50 [1]: 0.27 nM

CC[C@H](C1CC1)n1cc(Cl)nc(Nc2c(C)cc(C)cc2C)c1=O
IC50 [1]: 0.63 nM

COc1cc(C)c(Nc2nc(Cl)cn([C@H](C)C3CC3)c2=O)cc1C
IC50 [1]: 0.42 nM

CCOc1cc(C)c(Nc2nc(Cl)cn([C@@H](COC)C3CC3)c2=O)cc1C
IC50 [1]: 1.5 nM

CCC(CC)Cn1cc(Cl)nc(Nc2c(C)cc(C)cc2C)c1=O
IC50 [1]: 39 nM

COCC(COC)n1cc(Cl)nc(Nc2cc(C)c(OC)cc2C)c1=O
IC50 [1]: 2.1 nM

COc1ccc(Nc2nccn([C@H](C)C3CC3)c2=O)c(C(F)(F)F)n1
IC50 [1]: 150 nM

CCCC(CCC)n1cc(Cl)nc(Nc2cc(C)c(OC)cc2C)c1=O
IC50 [1]: 0.62 nM
